Screening data: PubChem BioAssay, several laboratories
Most compounds without a hit are left out; they make up all but 3.4% or so of the library.
LANA-H2B inh = blocks KSHV LANA binding to histone H2A/H2B; Q9QR71; cell-free LANA-H2A/H2B peptide, fluorescence polarization; inhibition, % (concentration not given with the values); 320,000 tested, 0.6% active; AID 2629; in the data active means inhibition mostly above about 10%, no sharp cut-off; inactive means mostly below about 6.7%
TAAR1 antag = human TAAR1 antagonism. Q96RJ0. CHO RD-HGA16 TAAR1, Fluo-8 calcium fluorescence, antagonist. inhibition, % at 3 µM. 360,000 tested, 1.5% active. AID 624466;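 active means inhibition above a per-plate cutoff, the mean inhibition of test compounds on that plate plus 3 SD, cut at about 49% in these data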;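 further: 0% = DMSO plus EC80 beta-PEA response and 100% = DMSO alone without agonist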
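Test system: RD-HGA16 CHO cells with stable hTAAR1 and Gα16 / Probe or stimulus: EC80 β-phenethylamine stimulus / Times: seeding 17-24 h prior, 75-min 37 °C, 30-min RT dye loading / Detection: Fluo-8 calcium-sensitive fluorescence / Read-out basis: % inhibition scaled between DMSO and EC80 PEA controls / Repeats: singlicate, one well per test compound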
TRPML3 ag = activates the human TRPML3 channel; AID 1448; HEK293 TRPML3-YFP, Fluo-8 calcium fluorescence; 100% = the carbachol control signal; 220,000 tested, 0.29% active; activation, % at 3 µM;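 active means activation above its plate's cutoff, the mean activation of the plate's test wells plus 3 SD, cut at about 12% in these data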;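 further: 0% = DMSO only wells and 100% = carbachol wells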
Target sequence (Q8TDD5 whole entry, looked up): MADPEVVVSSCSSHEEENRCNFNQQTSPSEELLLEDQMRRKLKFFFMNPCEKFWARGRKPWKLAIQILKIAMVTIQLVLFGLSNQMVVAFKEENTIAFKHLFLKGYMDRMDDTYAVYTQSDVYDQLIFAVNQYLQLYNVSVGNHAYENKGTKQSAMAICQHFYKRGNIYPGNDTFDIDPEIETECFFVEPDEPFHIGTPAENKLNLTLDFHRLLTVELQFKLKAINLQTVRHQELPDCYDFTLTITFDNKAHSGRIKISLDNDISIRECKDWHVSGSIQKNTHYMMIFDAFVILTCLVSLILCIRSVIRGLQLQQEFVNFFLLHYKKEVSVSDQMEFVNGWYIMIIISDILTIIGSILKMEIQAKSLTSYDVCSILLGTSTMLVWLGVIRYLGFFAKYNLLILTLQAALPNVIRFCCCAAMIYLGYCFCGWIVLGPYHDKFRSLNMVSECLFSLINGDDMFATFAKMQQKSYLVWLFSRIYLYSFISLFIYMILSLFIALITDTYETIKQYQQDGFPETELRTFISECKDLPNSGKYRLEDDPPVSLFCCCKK
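Test system: TRPML3-YFP stable HEK293 cells. Doses: single point at 3 µM. Incubation: dye loading 1 h 37 °C then 30 min ambient, 125 s read. Signal: Fluo-8 calcium dye fluorescence, ex 470-495, em 515-575 nm. Measure: percent activation from peak-to-basal fluorescence ratio, scaled between DMSO and carbachol.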
TRPN1 ag = activates the zebrafish TRPN1 channel; HEK293 zebrafish TRPN1-YFP, Fluo-8 calcium fluorescence; 100% = response to 87 µM carbachol; activation, % at 3 µM; 220,000 tested, 0.18% active;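 active means activation above its plate's cutoff, the mean activation of test wells on that plate plus 3 SD, cut at about 19% in these data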;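 further: 0% = DMSO alone and 100% = 87 µM carbachol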
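Material: zebrafish TRPN1-YFP in HEK293 cells. Doses: one dose of 3 µM, 0.3% DMSO. Incubation: dye 1 h 37 °C plus 30 min RT. Measured by: intracellular calcium fluorescence with Fluo-8.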
TAAR1 ag = human TAAR1 agonism. Q96RJ0. 360,000 tested, 0.99% active. activation, % at 3 µM. CHO RD-HGA16 TAAR1, Fluo-8 calcium fluorescence; vehicle wells 0%, saturating PEA agonist 100%;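 active means activation above the mean activation of all test compounds in the run plus 3 SD, cut at about 38% in these data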
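Benchmarks: low control DMSO, high control PEA (EC100); System: CHO RD-HGA16 cells carrying human TAAR1 plus Gα16; Detection: Fluo-8 fluorescence, 5 s baseline then 140 s kinetic read; Schedule: 17-24 h plating, Fluo-8 75 min 37 °C, 30 min RT; Read-out basis: % activation from peak over basal fluorescence ratio, DMSO-to-PEA scaled.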
GPR7 antagonist = human neuropeptides B/W receptor 1 antagonism; P48145; 290,000 tested, 1.1% active; inhibition, % at 4.4 µM; GPR7-expressing cells, fluorescence antagonist assay; in the data active means inhibition above about 16%, passing the limit was not always enough;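 further: cells stimulated with the agonist NPW; 0% = agonist with vehicle and 100% = vehicle without agonist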
* = called active by the depositor.

For O=C(CN1CCOCC1)Nc1ccc2c(c1)OCO2 the results were LANA-H2B inh 1.8, TAAR1 antag -10.0, TRPML3 ag -0.1, TRPN1 ag -0.2, TAAR1 ag 3.0 and GPR7 antagonist -3.6.
`COc1ccc(CCn2c(C)nc3ccccc3c2=O)cc1OC` gave LANA-H2B inh -4.9, TAAR1 antag 25.3, TRPML3 ag 1.1, TRPN1 ag 2.0, TAAR1 ag 11.2 and GPR7 antagonist -3.2.
For COc1cccc(CN(C)C(=O)C(Cc2ccccc2)NC(=O)c2ccccc2)c1OC (stereo not given) the results were LANA-H2B inh 1.2, TAAR1 antag 50.0* and TAAR1 ag 11.2.
`CCCCN(CCCC)CC(O)COc1ccccc1Br` (stereo not given) gave LANA-H2B inh 2.6, TAAR1 antag -7.8, TRPML3 ag 0.3, TRPN1 ag 0.0, TAAR1 ag 3.2 and GPR7 antagonist 26.2*.
Screening Cc1ccc2c3c(cccc13)-c1ccccc1C2=O returned TAAR1 antag 11.0, TRPML3 ag 0.6, TRPN1 ag 0.7, TAAR1 ag 1.9 and GPR7 antagonist -3.6.
`COc1ccccc1C(CC(=O)Nc1ccc(Cl)cc1)c1ccc(OC(C)C)cc1` (stereo not given) gave LANA-H2B inh 3.4, TAAR1 antag 6.5, TRPML3 ag 0.8, TRPN1 ag -1.1, TAAR1 ag -0.8 and GPR7 antagonist -3.2.
`CCOc1ccc(C(=O)NC(C)C2COc3ccccc3O2)cc1` (stereo not given) gave LANA-H2B inh 35.7*, TAAR1 antag -10.4, TRPML3 ag -0.6, TRPN1 ag -1.5, TAAR1 ag 10.1 and GPR7 antagonist 15.9.
`CCCCNC(=S)N1CCN(CC)CC1` gave LANA-H2B inh 7.6, TAAR1 antag -34.7, TRPML3 ag 0.5, TRPN1 ag 1.1, TAAR1 ag 38.8* and GPR7 antagonist -5.0.
Screening O=C(Cc1ccccc1)N1O[C@H]2C=C[C@@H]1C2 returned TAAR1 antag -18.9 and TAAR1 ag 2.1.
For COC(=O)C1=C(C)N(Cc2cccc(C(F)(F)F)c2)C(=NCc2ccc(C(F)(F)F)cc2)NC1c1ccc(Cl)cc1 (stereo not given) the results were TAAR1 antag 31.4 and TAAR1 ag 13.2.
For N#C/C(=N\Nc1ccc(Cl)c(Cl)c1)C(=O)C1CC1 the results were LANA-H2B inh 0.4, TAAR1 antag -27.2, TRPML3 ag 8.0, TRPN1 ag 19.6*, TAAR1 ag 8.0 and GPR7 antagonist -3.1.
`O=C(Nc1cc([N+](=O)[O-])ccc1F)C1CC1` gave LANA-H2B inh 28.6*, TAAR1 antag -4.3, TRPML3 ag 0.7, TRPN1 ag -0.4, TAAR1 ag -0.2 and GPR7 antagonist -2.8.
CC1(C)Cc2cccc(OCC(=O)Nc3ccccc3F)c2O1 was read as LANA-H2B inh 1.0, TAAR1 antag -9.8 and TAAR1 ag 3.1.
For COc1cc(=O)oc(C=O)c1C the results were TAAR1 antag -8.6 and TAAR1 ag 0.0.
`N#Cc1ccc(OCC(=O)N[C@@H](Cc2ccccc2)c2nc3ccccc3[nH]2)cc1` gave TAAR1 antag 27.8 and TAAR1 ag 3.7.
Screening CC(Oc1ccc(F)cc1)C(=O)Nc1ccc(S(=O)(=O)NC2=NCCCCC2)cc1 (stereo not given) returned LANA-H2B inh 0.3, TAAR1 antag 19.8 and TAAR1 ag 44.2*.
`N=c1c2c(ncn1Cc1ccco1)Oc1cc(O)ccc1C2c1ccccc1` (stereo not given) gave LANA-H2B inh -0.6, TAAR1 antag -14.1, TRPML3 ag 0.6, TRPN1 ag 2.8, TAAR1 ag 0.1 and GPR7 antagonist -2.1.
CCN(CC)S(=O)(=O)c1ccc(Cl)c(NC(=O)COc2ccc(OC)cc2)c1 was read as LANA-H2B inh 0.1, TAAR1 antag 57.6*, TRPML3 ag 1.0, TRPN1 ag 1.1, TAAR1 ag 26.8 and GPR7 antagonist 1.1.
For O=S(=O)(Nc1ccncc1Cl)c1cc(Cl)ccc1Cl the results were LANA-H2B inh -3.8, TAAR1 antag 1.8, TRPML3 ag 0.9, TRPN1 ag -0.9, TAAR1 ag 0.7 and GPR7 antagonist 20.3*.
O=C(C(=O)N1CCN(C(=O)c2ccccc2C(F)(F)F)CC1)c1cccc(C(F)(F)F)c1 was read as TAAR1 antag -10.8 and TAAR1 ag 2.9.
For CC(Oc1ccccc1)C(=O)NC1CC(C)(C)NC(C)(C)C1 (stereo not given) the results were LANA-H2B inh 17.3*, TAAR1 antag -4.9, TRPML3 ag 0.0, TRPN1 ag 0.4, TAAR1 ag 1.7 and GPR7 antagonist -5.8.
`CC(=O)c1cccc(NC(=O)C2CCCN2S(=O)(=O)c2cccc3cccnc23)c1` (stereo not given) gave LANA-H2B inh 1.3, TAAR1 antag -19.9, TRPML3 ag 0.2, TRPN1 ag 0.6, TAAR1 ag 4.8 and GPR7 antagonist -10.4.
COC/C=C/C1=CC2=CC(=O)C(C)(OC(=O)c3cnc4ccccc4n3)C(=O)C2=CN1CCN1CCOCC1 (stereo not given) was read as LANA-H2B inh 17.8*, TAAR1 antag -11.8 and TAAR1 ag 4.2.
Screening S=C1Nc2ccccc2CS1 returned TAAR1 antag -7.9 and TAAR1 ag 1.6.
CC1(C)C(C#N)=C(N)OC2=C1C(=O)CCC2 was read as LANA-H2B inh 18.4*, TAAR1 antag -20.7, TRPML3 ag 1.1, TRPN1 ag 0.9, TAAR1 ag 1.2 and GPR7 antagonist -20.6.
For COc1ccc(C(C)(C)C)cc1NC(=O)c1cccc(S(=O)(=O)N2CCN(C(C)=O)CC2)c1 the results were LANA-H2B inh 2.7, TAAR1 antag -23.6, TAAR1 ag -2.5 and GPR7 antagonist -3.7.
Screening CC(C)(C)C(=O)Nc1ccccc1N1CCN(C(=O)c2ccc(Cl)cc2)CC1 returned LANA-H2B inh -4.7, TAAR1 antag -28.0, TRPML3 ag -1.8, TRPN1 ag -0.7, TAAR1 ag 1.8 and GPR7 antagonist 9.4.
`O=C(NC1CCCCC1)c1cccc2c1C(=O)c1ccc(N3CCCC3)cc1S2(=O)=O` gave LANA-H2B inh -3.5, TAAR1 antag 59.1* and TAAR1 ag 30.3.
`Cc1cc(C)cc(NC(=O)Cn2ncn3c(cc4ccccc43)c2=O)c1` gave LANA-H2B inh -1.4, TAAR1 antag 11.8, TRPML3 ag -1.0, TRPN1 ag -0.7, TAAR1 ag 39.3* and GPR7 antagonist 7.4.
Screening CC(C)(C)OC(=O)N1CCCC(C(=O)Nc2cccc(C(=O)NCCCc3ccccc3)c2)C1 (stereo not given) returned TAAR1 antag 48.8* and TAAR1 ag 9.7.
Screening CCCCCCCCCCn1ccc(=N)cc1 returned LANA-H2B inh 1.1, TAAR1 antag -2.5, TRPML3 ag -0.9, TRPN1 ag -0.7, TAAR1 ag 18.3 and GPR7 antagonist 22.8*.
